These results are taken from article PMC6901019 (Antiviral research, 2019).

Usually EC50 stands for the concentration needed to bring the measured effect to its halfway point. For orientation: inhibition means the relative decrease from the control value, in per cent. The CC50 is the concentration giving 50% cytotoxicity. A higher CC50 goes with better tolerance by the cells. In general, Kd refers to the equilibrium constant for the complex coming apart. The koff is a measure of how fast the partners let go of each other. A low value points to slow dissociation. A word on the IC50: it is the concentration that inhibits the measured activity by half. A higher IC50 goes with lower potency.

Like-named read-outs stand apart in the source and are kept apart here. Some results are limits rather than exact numbers.

In one data set the test system is HIV-1. As to conditions: cited from earlier work.
In another data set the target is HIV-1 CA CTD (Human immunodeficiency virus type 1 group M subtype B, UniProt P12493). The data set can be described thus: HTRF-based CAI binding competition assay. As to conditions: for inhibition at 50 µM: read-out: inhibition of CA CTD-CAI HTRF signal. On the technique in general: In TR-FRET formats the signal depends on donor and acceptor labels being close together.

The test system of data set [1] is Gag polyprotein processing. The data set can be described thus: Anti-p24 western blot of infected MT-4 cell lysates. As to conditions: MT-4 cells, 3 days of HIV-1IIIB replication, anti-p24 immunoblotting. Type of data set: cell-based. Background: In western blotting, separated proteins are transferred to a membrane and probed.
In the next data set the target is WT CA protein (Human immunodeficiency virus type 1 group M subtype B, UniProt P12493). Nature of the data set: In vitro CA assembly assay. Type of data set: biochemical, HIV-1. As to conditions: 50 μM CA-WT, NaCl-dependent assembly, OD 350 nm. In short, it runs like this: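 Full-length WT CA (E. coli, pET11a) was dialysed into 50 mM sodium phosphate, pH 8.0, and mixed with test compound in 500 μl of that buffer. Assembly was started by adding 500 μl of the same buffer containing 4 M NaCl, pH 8.0. OD350 was read every 20 s for 30 min.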

Another data set deals with C8166 cells. The data set can be described thus: MTT cytotoxicity assay. Type of data set: cell-based, Human. As to conditions: 3 days. In short, it runs like this: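 C8166 T cells were maintained in RPMI 1640 with 10% FBS, penicillin and streptomycin. They were seeded at 4×10^4/well with serially diluted test compound and kept at 37°C, 5% CO2. Viability was measured by MTT after 3 days, and the 50% cytotoxic concentration was calculated.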
(Tetrazolium assays rely on reduction of a dye to a coloured formazan, in cell work by metabolically active cells.)

Data set [2] deals with CAI-biotin peptide (biotinylated capsid assembly inhibitor peptide). Nature of the data set: BLI.
For data set [3], the target named is GST-tagged HIV-1 capsid C-terminal domain (GST-CA CTD) (HIV-1). The data set can be described thus: AlphaScreen or HTRF.

On to `Cc1ccnc(SCc2nc3ccccc3s2)n1` [BMMP], for which the EC50 in the data set with HIV-1 (ref Urano et al., 2011) is 20 to 50 µM. Turning to `Cc1ccc(NC(=O)NCCSCc2ccc(CN(C)C)o2)cc1Cl` [CAP-1], the EC50 in the data set on HIV-1 (ref Tang et al. 2003) was ~70 µM. Turning to `CO[C@H]1[C@H](OC(=O)c2ccc(C)[nH]2)[C@H](O)[C@@H](Oc2ccc3c(O)c(NC(=O)c4c[nH]c(C(=O)Nc5c(O)c6ccc(O[C@H]7OC(C)(C)[C@@H](OC)[C@H](OC(=O)c8ccc(C)[nH]8)[C@@H]7O)c(C)c6oc5=O)c4C)c(=O)oc3c2C)OC1(C)C` [Coumermycin A1], the EC50 in the data set on HIV-1 (ref Chen et al., 2016, Vozzolo et al. 2010) was 8 µM. `O=c1c2ccccc2[se]n1-c1ccccc1` [Ebselen]: the inhibition at 50 µM at HIV-1 CA CTD is < 3.2%. The EC50 in the data set with HIV-1 (ref Thenin-Houssier et al., 2016) is 3.37 µM. Regarding `C[C@H](CCC(=O)NCC(=O)O)[C@H]1CC[C@H]2[C@@H]3CC[C@@H]4C[C@H](O)CC[C@]4(C)[C@H]3C[C@H](O)[C@]12C` [GDC, glycodeoxycholate], the inhibition at 50 µM at HIV-1 CA CTD was < 20%. The EC50 with HIV-1 (ref Lampel et al., 2015) is 3.12 µM. On to `Cc1[nH]c2ccccc2c1CC(=O)N[C@@H](Cc1ccccc1)C(=O)N(C)c1ccccc1` [PF-3450074 (PF74)], for which the EC50 in the data set on HIV-1 (ref Blair et al., 2010, Shi et al., 2011) is 0.3 to 0.6 µM. Regarding `C[C@H](CCC(=O)NCCS(=O)(=O)O)[C@H]1CC[C@H]2[C@@H]3[C@H](O)C[C@@H]4C[C@H](O)CC[C@]4(C)[C@H]3C[C@H](O)[C@]12C` [TA, taurocholic acid], the inhibition at 50 µM on HIV-1 CA CTD is < 20%. For the compound `Cc1cc(C=C2C(=O)C=CC2=O)cc(C)c1O` [TX-1918], the “effect on CA p24 production / Gag Pr55 processing” value in data set [1] is on record as “significant reductions in proteolyzed CA p24 with increasing concentrations”. In addition, the “effect on in vitro CA assembly” value at WT CA protein is given as “inhibited CA assembly in vitro”. In addition, the “inhibition of CA CTD-CAI HTRF signal” value at HIV-1 CA CTD (compound at 50 μM) was > 70%. Moreover, the midpoint of cytotoxicity in the data set on C8166 cells, the CC50, lay at 20.8 µM. Consider `CC(=O)Nc1cccc(-n2c(=O)n(C3CC3)c(=O)c3c(Nc4ccc(I)cc4F)n(C)c(=O)c(C)c32)c1` [trametinib], for which the inhibition at 50 µM at HIV-1 CA CTD is < 3.2%. Regarding “GST-tagged HIV-1 capsid C-terminal domain (GST-CA CTD) (domain or fragment)”, in data set [2], the Kd amounted to 0.007 µM and the koff turned out to be 0.000152 s⁻¹.

Take “untagged CAI peptide (capsid assembly inhibitor)”: the IC50 in data set [3] is 6.5 µM.
